# Experimental data from ChEMBL document CHEMBL4732072, “Synthesis of 17β-hydroxysteroid dehydrogenase type 10 steroidal inhibitors: Selectivity, metabolic stability and enhanced potency” (Eur J Med Chem, 2021).
# Tested on: not listed separately
# Experiment: Inhibition of human 17-beta-HSD10 expressed in HEK293 cells assessed as reduction in oxidation of [14C]-estradiol to [14C]-estrone incubated for 40 hrs by thin layer chromatography
# Format: cell-based
# Details: not given
# How it was run: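 The same HEK-293[17β-HSD10] cell assay was used: 2.5 x 10^5 cells, 0.5% final DMSO, 1 µM E2/[14C]-E2 (9:1) for 40 h at 37°C, with Et2O extraction, TLC and radioactivity quantification. Inhibitor was tested from 0.01 to 5 µM in triplicate. IC50 was calculated from the inhibition curves.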
row,Structure (SMILES),IC50
1,C[C@]12CC[C@](O)(CN3CCN(C(=O)c4ccc(C#N)cc4)CC3)C[C@@H]1CC[C@@H]1[C@@H]2CC[C@]2(C)C(=O)CC[C@@H]12,1660 nM
2,COc1cc(C)ccc1CN1CCN(C[C@@]2(O)CC[C@@]3(C)[C@@H](CC[C@@H]4[C@@H]3CC[C@]3(C)C(=O)CC[C@@H]43)C2)CC1,3000 nM
3,COc1cc(CN2CCN(C[C@@]3(O)CC[C@@]4(C)[C@@H](CC[C@@H]5[C@@H]4CC[C@]4(C)[C@H](O)CC[C@@H]54)C3)CC2)ccc1C(F)(F)F,950 nM
4,COc1cccc(CN2CCN(C[C@@]3(O)CC[C@@]4(C)[C@@H](CC[C@@H]5[C@@H]4CC[C@]4(C)C(=O)CC[C@@H]54)C3)CC2)c1,2260 nM
5,C[C@]12CC[C@](O)(CN3CCN(C(=S)NCc4cccc(C(F)(F)F)c4)CC3)C[C@@H]1CC[C@@H]1[C@@H]2CC[C@]2(C)C(=O)CC[C@@H]12,1410 nM
6,Cc1cc(C)cc(C(=O)N2CCN(C[C@@]3(O)CC[C@@]4(C)[C@@H](CC[C@@H]5[C@@H]4CC[C@]4(C)C(=O)CC[C@@H]54)C3)CC2)c1,2050 nM
7,CCN(C)S(=O)(=O)N1CCN(C[C@@]2(O)CC[C@@]3(C)[C@@H](CC[C@@H]4[C@@H]3CC[C@]3(C)C(=O)CC[C@@H]43)C2)CC1,1570 nM
8,CC(=O)c1cccc(C(=O)N2CCN(C[C@@]3(O)CC[C@@]4(C)[C@@H](CC[C@@H]5[C@@H]4CC[C@]4(C)C(=O)CC[C@@H]54)C3)CC2)c1,2300 nM
9,C[C@]12CC[C@](O)(CN3CCN(C(=O)c4ccc(-c5ccccc5)cc4)CC3)C[C@@H]1CC[C@@H]1[C@@H]2CC[C@]2(C)C(=O)CC[C@@H]12,2600 nM
10,CN(C)S(=O)(=O)c1ccc(NC(=S)N2CCN(C[C@@]3(O)CC[C@@]4(C)[C@@H](CC[C@@H]5[C@@H]4CC[C@]4(C)C(=O)CC[C@@H]54)C3)CC2)cc1,1070 nM

# Tested on: not listed separately
# Experiment: Metabolic stability in human liver microsomes assessed as compound remaining at 1 uM incubated for 1 hr in presence of NADPH by HPLC-MS analysis
# Format: ADME, Microsome
# Details: read-out: Stabilty
# How it was run: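 Human liver microsomes (40 µg) were incubated with compound for 1 h at 37°C, with or without 10 mM NADPH, in 50 mM Tris with 10 mM MgCl2. The reaction was quenched with MeOH and centrifuged, and supernatants from 2 assays were pooled. Analysis was by HPLC-MS with UV at 190 nm. Remaining % = peak area with NADPH / area without NADPH x 100, from two experiments in duplicate.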
row,Structure (SMILES),"remaining at 1 h, 1 µM"
1,COc1cccc(CN2CCN(C[C@@]3(O)CC[C@@]4(C)[C@@H](CC[C@@H]5[C@@H]4CC[C@]4(C)C(=O)CC[C@@H]54)C3)CC2)c1,28%

# Molecular target: T1, 17-beta-hydroxysteroid dehydrogenase type 3 (Homo sapiens, UniProt P37058)
# T1 sequence (P37058 whole entry): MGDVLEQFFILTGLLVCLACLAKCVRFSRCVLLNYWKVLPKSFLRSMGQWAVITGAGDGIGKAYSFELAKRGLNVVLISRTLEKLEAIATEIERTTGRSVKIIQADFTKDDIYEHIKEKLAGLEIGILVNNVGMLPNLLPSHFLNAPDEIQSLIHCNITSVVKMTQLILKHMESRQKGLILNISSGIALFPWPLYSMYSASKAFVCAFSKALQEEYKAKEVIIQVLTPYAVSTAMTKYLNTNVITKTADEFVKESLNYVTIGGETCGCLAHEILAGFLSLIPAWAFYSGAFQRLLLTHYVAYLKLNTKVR
# Experiment: Inhibition of human 17-beta-HSD3 expressed in LNCaP cells assessed as reduction in […]-3,17-dione to [14C]-testosterone at 3 uM incubated for 1 hr by thin layer chromatography
# Format: cell-based
# Details: not given
# How it was run: (§1)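 LNCaP cells overexpressing 17β-HSD3 were plated at 10^4 per well in medium without hygromycin for 2 days. 15 nM [14C]-4-androstene-3,17-dione plus inhibitor was then added (final DMSO 0.05%) for 1 h at 37°C. Steroids were Et2O-extracted and separated by silica TLC (toluene/acetone 4:1). % inhibition was taken from radioactivity-based % transformation versus a blank control.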
row,Structure (SMILES),inhibition at 3 µM
1,COc1cccc(CN2CCN(C[C@@]3(O)CC[C@@]4(C)[C@@H](CC[C@@H]5[C@@H]4CC[C@]4(C)C(=O)CC[C@@H]54)C3)CC2)c1,84.4%

# Tested on: HEK293
# Experiment: Inhibition of human 17-beta-HSD10 expressed in HEK293 cells assessed as reduction in oxidation of [14C]-estradiol to [14C]-estrone at 0.3 uM incubated for 40 hrs by thin layer chromatography
# Format: cell-based
# Details: not given
# How it was run: (§2)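 Stably transfected HEK-293 cells expressing human 17β-HSD10 (G418-selected) were seeded at 2.5 x 10^5 per well for 24 h. Inhibitor was added from a DMSO stock (final DMSO 0.5%) with E2/[14C]-E2 (9:1, final 1 µM) for 40 h at 37°C. Steroids were Et2O-extracted, TLC-separated and quantified by radioactivity. % inhibition was taken from blank-corrected % transformation, run in triplicate.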
row,Structure (SMILES),inhibition
1,COc1cccc(CN2CCN(C[C@@]3(O)CC[C@@]4(C)[C@@H](CC[C@@H]5[C@@H]4CC[C@]4(C)C(=O)CC[C@@H]54)C3)CC2)c1,40.7%

# Tested on: HEK293
# Experiment: Potency index, ratio of (3R,5S,8R,9S,10S,13S,14S)-3-hydroxy-3-((4-(3-methoxybenzyl)piperazin-1-yl)methyl)-10,13-dimethyltetradecahydro-1H-cyclopenta[a]phenanthren-17(2H)-one IC50 to compound IC50 for inhibition of human 17-beta-HSD10 expressed in HEK-293 cells
# Format: cell-based
# Details: not given
row,Structure (SMILES),Ratio IC50
1,C[C@]12CC[C@](O)(CN3CCN(C(=O)c4ccc(C#N)cc4)CC3)C[C@@H]1CC[C@@H]1[C@@H]2CC[C@]2(C)C(=O)CC[C@@H]12,1.36
2,COc1cc(C)ccc1CN1CCN(C[C@@]2(O)CC[C@@]3(C)[C@@H](CC[C@@H]4[C@@H]3CC[C@]3(C)C(=O)CC[C@@H]43)C2)CC1,0.75
3,COc1cc(CN2CCN(C[C@@]3(O)CC[C@@]4(C)[C@@H](CC[C@@H]5[C@@H]4CC[C@]4(C)[C@H](O)CC[C@@H]54)C3)CC2)ccc1C(F)(F)F,2.4
4,C[C@]12CC[C@](O)(CN3CCN(C(=S)NCc4cccc(C(F)(F)F)c4)CC3)C[C@@H]1CC[C@@H]1[C@@H]2CC[C@]2(C)C(=O)CC[C@@H]12,1.6
5,Cc1cc(C)cc(C(=O)N2CCN(C[C@@]3(O)CC[C@@]4(C)[C@@H](CC[C@@H]5[C@@H]4CC[C@]4(C)C(=O)CC[C@@H]54)C3)CC2)c1,1.1
6,CCN(C)S(=O)(=O)N1CCN(C[C@@]2(O)CC[C@@]3(C)[C@@H](CC[C@@H]4[C@@H]3CC[C@]3(C)C(=O)CC[C@@H]43)C2)CC1,1.44
7,CC(=O)c1cccc(C(=O)N2CCN(C[C@@]3(O)CC[C@@]4(C)[C@@H](CC[C@@H]5[C@@H]4CC[C@]4(C)C(=O)CC[C@@H]54)C3)CC2)c1,0.98
8,C[C@]12CC[C@](O)(CN3CCN(C(=O)c4ccc(-c5ccccc5)cc4)CC3)C[C@@H]1CC[C@@H]1[C@@H]2CC[C@]2(C)C(=O)CC[C@@H]12,0.87
9,CN(C)S(=O)(=O)c1ccc(NC(=S)N2CCN(C[C@@]3(O)CC[C@@]4(C)[C@@H](CC[C@@H]5[C@@H]4CC[C@]4(C)C(=O)CC[C@@H]54)C3)CC2)cc1,2.11

# Molecular target: T1, 17-beta-hydroxysteroid dehydrogenase type 3
# Experiment: Inhibition of human 17-beta-HSD3 expressed in LNCaP cells assessed as reduction in […]-3,17-dione to [14C]-testosterone at 0.3 uM incubated for 1 hr by thin layer chromatography
# Format: cell-based
# Details: not given
# How it was run: as §1
row,Structure (SMILES),inhibition at 0.3 µM
1,COc1cccc(CN2CCN(C[C@@]3(O)CC[C@@]4(C)[C@@H](CC[C@@H]5[C@@H]4CC[C@]4(C)C(=O)CC[C@@H]54)C3)CC2)c1,30.2%

# Tested on: HEK293
# Experiment: Inhibition of human 17-beta-HSD10 expressed in HEK293 cells assessed as reduction in oxidation of [14C]-estradiol to [14C]-estrone at 3 uM incubated for 40 hrs by thin layer chromatography
# Format: cell-based
# Details: not given
# How it was run: as §2
row,Structure (SMILES),inhibition
1,COc1cccc(CN2CCN(C[C@@]3(O)CC[C@@]4(C)[C@@H](CC[C@@H]5[C@@H]4CC[C@]4(C)C(=O)CC[C@@H]54)C3)CC2)c1,70.4%
